Experimental data from ChEMBL document CHEMBL3588851, “Antiviral Matrine-Type Alkaloids from the Rhizomes of Sophora tonkinensis” (J Nat Prod, 2015).
Calls of active or inactive are those of the source. No cut-off for these calls is given here.

What was measured:
[1] = tested on: Coxsackievirus B3; assay: Antiviral activity against coxsackievirus B3 infected in African green monkey Vero cells assessed as inhibition of virus-induced cytopathogenic effect at maximal nontoxic concentration dosed 1 hr after viral adsorption; type: functional, organism-based
Procedure, shortened: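 Confluent Vero monolayers in 96-well plates infected with 100 TCID50 CVB3. After 1 h adsorption at 37 °C, cells washed with PBS. Then incubated at 37 °C in maintenance medium (MEM + 2% FBS) with or without compound, tested at its maximal nontoxic concentration.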

[2] = tested on: Influenza A virus; assay: Antiviral activity against influenza A virus (A/Hanfang/359/95(H3N2)) infected in MDCK cells assessed as inhibition of virus-induced cytopathogenic effect at maximal nontoxic concentration dosed 1 hr after viral adsorption; type: functional, organism-based
[3] = Selectivity index, ratio of TC50 for African green monkey Vero cells to IC50 for coxsackievirus B3 infected in African green monkey Vero cells; type: toxicity, cell-based; conditions: read-out: Selectivity Index
Procedure, shortened: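 SI = TC50/IC50. TC50 from 48 h CPE-monitored Vero toxicity, calculated by Reed and Muench. IC50 from Vero monolayers infected with 100 TCID50 CVB3, adsorbed 1 h at 37 °C, PBS-washed, then maintained in MEM + 2% FBS with compound at 37 °C.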

[4] = tested on: Coxsackievirus B3; assay: Antiviral activity against coxsackievirus B3 infected in African green monkey Vero cells assessed as inhibition of virus-induced cytopathogenic effect dosed 1 hr after viral adsorption; type: functional, organism-based; conditions: Enterovirus B
Procedure, shortened: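 Confluent Vero monolayers were infected with 100 TCID50 CVB3 and adsorbed for 1 h at 37 °C. They were then washed with PBS and kept at 37 °C in MEM plus 2% FBS, with or without a range of compound concentrations. Ribavirin served as positive control.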

[5] = Cytotoxic activity against African green monkey Vero cells assessed as cytopathogenic effect incubated for 48 hrs; type: cell-based; conditions: chlorocebus sabaeus, read-out: TC50
Procedure, shortened: (§1)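 Cells plated in 96-well plates; after 24 h, monolayers exposed to various concentrations of compound for 48 h at 37 °C, 5% CO2. Toxicity monitored by cytopathogenic effect (CPE). Median toxic concentration (TC50) calculated by the Reed and Muench method.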

[6] = tested on: Coxsackievirus B3; assay: Antiviral activity against coxsackievirus B3 infected in African green monkey Vero cells assessed as inhibition of virus-induced cytopathogenic effect dosed 1 hr after viral adsorption relative to ribavirin; type: functional
[7] = tested on: Influenza A virus; assay: Antiviral activity against influenza A virus (A/Hanfang/359/95(H3N2)) infected in MDCK cells assessed as inhibition of virus-induced cytopathogenic effect dosed 1 hr after viral adsorption; type: functional, organism-based
[8] = Selectivity index, ratio of TC50 for […] MDCK cells to IC50 for influenza A virus (A/Hanfang/359/95(H3N2)); type: toxicity, cell-based; conditions: read-out: Selectivity Index
Procedure, shortened: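 SI is TC50/IC50. TC50: MDCK cells were plated for 24 h, then exposed to graded compound concentrations for 48 h at 37 °C in 5% CO2, scored by CPE, and calculated by Reed–Muench. IC50 came from the H3N2-infected MDCK assay, with 1 h adsorption and then compound in MEM plus 2% FBS.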

[9] = Cytotoxic activity against MDCK cells assessed as cytopathogenic effect incubated for 48 hrs; type: cell-based, Canis lupus familiaris; conditions: dog, read-out: TC50; procedure, shortened: as §1

| SMILES | inhibition [1] | inhibition [2] | IC50 [7] | selectivity ratio [8] | also measured |
| --- | --- | --- | --- | --- | --- |
| O=C1CCC[C@@H]2[C@H]3CCC[N+]4([O-])CCC[C@@](O)(CN12)[C@@H]34 (some centres not stated) | inactive | inactive |  |  |  |
| O=C1[C@@H](O)CC[C@@H]2[C@H]3CCC[N+]4([O-])CCC[C@@H](CN12)[C@@H]34 (some centres not stated) | inactive | inactive |  |  |  |
| O=C1[C@@H](O)CC[C@@H]2[C@H]3CCCN4CCC[C@@H](CN12)[C@@H]34 |  | inactive |  |  | selectivity ratio [3]: 4.1; IC50 [4]: 184 µM; CC50 at 48 h [5]: 757 µM |
| O=C1CCC[C@@H]2[C@H]3CCCN4CCC[C@@H](CN12)[C@@H]34 | inactive | inactive |  |  |  |
| O=C1C=C[C@@H](O)[C@@H]2[C@H]3CCC[N+]4([O-])CCC[C@@H](CN12)[C@@H]34 (some centres not stated) |  | inactive |  |  | selectivity ratio [3]: 4.3; IC50 [4]: 26.6 µM; CC50 at 48 h [5]: 115 µM; Ratio IC50 [6]: 45 |
| O=C1C=CC[C@@H]2[C@H]3CCCN4CCC[C@@H](CN12)[C@@H]34 | inactive | inactive |  |  |  |
| O=c1cccc2n1C[C@@H]1CCCN3CCC[C@H]2[C@H]13 | inactive |  | 63.1 µM | 4.3 | CC50 at 48 h [9]: 273 µM |
| O=C1C=CC[C@@H]2[C@H]3CCC[N+]4([O-])CCC[C@@](O)(CN12)[C@@H]34 (some centres not stated) | inactive |  |  |  |  |
| O=C1CC=C[C@@H]2[C@H]3CCCN4CCC[C@@](O)(CN12)[C@@H]34 | inactive | inactive |  |  |  |
| NC(=O)c1ncn([C@@H]2O[C@H](CO)[C@@H](O)[C@H]2O)n1 [RIBAVIRIN] |  |  |  | 813 | selectivity ratio [3]: 6.8; IC50 [4]: 1200 µM |
| O=C1C=C[C@H](O)[C@@H]2[C@H]3CCCN4CCC[C@@H](CN12)[C@@H]34 | inactive |  | 84.7 µM | 5.7 | CC50 at 48 h [9]: 479 µM |
| O=C1C=CC[C@@H]2[C@H]3CCC[N+]4([O-])CCC[C@@H](CN12)[C@@H]34 (some centres not stated) [OXYSOPHOCARPINE] | inactive |  | 403 µM | > 1.9 | CC50 at 48 h [9]: > 762 µM |
| O=C1C=CC[C@@H]2[C@H]3C[C@H](O)CN4CCC[C@@H](CN12)[C@@H]34 |  | inactive |  |  | selectivity ratio [3]: > 3.9; IC50 [4]: 197 µM; CC50 at 48 h [5]: > 762 µM |
| CCOC(=O)C1=C[C@@H](OC(CC)CC)[C@H](NC(C)=O)[C@@H](N)C1 [OSELTAMIVIR] |  |  | 1.07 µM | 2870 |  |
| O=C1CCC[C@@H]2[C@H]3CCC[N+]4([O-])CCC[C@@H](CN12)[C@@H]34 (some centres not stated) | inactive | inactive |  |  |  |
| O=C1C=CC[C@@H]2[C@H]3CCCN4CCC[C@@](O)(CN12)[C@@H]34 | inactive |  | 440 µM | > 1.7 | CC50 at 48 h [9]: > 762 µM |
| O=C1CCC[C@@H]2[C@H]3CCCN4CCC[C@@](O)(CN12)[C@@H]34 |  | inactive |  |  | selectivity ratio [3]: > 3; IC50 [4]: 252 µM; CC50 at 48 h [5]: > 757 µM |
| O=C1CCC[C@@H]2[C@H]3C[C@H](O)CN4CCC[C@@H](CN12)[C@@H]34 | inactive | inactive |  |  |  |
| O=C1C=C[C@@H](O)[C@@H]2[C@H]3CCCN4CCC[C@@H](CN12)[C@@H]34 | inactive |  | 242 µM | > 3.1 | CC50 at 48 h [9]: > 762 µM |
